Assay outcomes deposited in PubChem by several laboratories.
CendR NRP1 mod: NRP-1/CendR interaction modulation; O14786; AID 602438; inhibition, % at 25 µM; actives 0.85% (n = 360,000); FAM-RPARPAR peptide binding to NRP-1, fluorescence polarization;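 active means inhibition or corrected inhibition above about 18%, plus a signal ratio from 0.5 to 1.5, limit read from the data, passing the limit was not always enough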
Target sequence (O14786 whole entry, looked up): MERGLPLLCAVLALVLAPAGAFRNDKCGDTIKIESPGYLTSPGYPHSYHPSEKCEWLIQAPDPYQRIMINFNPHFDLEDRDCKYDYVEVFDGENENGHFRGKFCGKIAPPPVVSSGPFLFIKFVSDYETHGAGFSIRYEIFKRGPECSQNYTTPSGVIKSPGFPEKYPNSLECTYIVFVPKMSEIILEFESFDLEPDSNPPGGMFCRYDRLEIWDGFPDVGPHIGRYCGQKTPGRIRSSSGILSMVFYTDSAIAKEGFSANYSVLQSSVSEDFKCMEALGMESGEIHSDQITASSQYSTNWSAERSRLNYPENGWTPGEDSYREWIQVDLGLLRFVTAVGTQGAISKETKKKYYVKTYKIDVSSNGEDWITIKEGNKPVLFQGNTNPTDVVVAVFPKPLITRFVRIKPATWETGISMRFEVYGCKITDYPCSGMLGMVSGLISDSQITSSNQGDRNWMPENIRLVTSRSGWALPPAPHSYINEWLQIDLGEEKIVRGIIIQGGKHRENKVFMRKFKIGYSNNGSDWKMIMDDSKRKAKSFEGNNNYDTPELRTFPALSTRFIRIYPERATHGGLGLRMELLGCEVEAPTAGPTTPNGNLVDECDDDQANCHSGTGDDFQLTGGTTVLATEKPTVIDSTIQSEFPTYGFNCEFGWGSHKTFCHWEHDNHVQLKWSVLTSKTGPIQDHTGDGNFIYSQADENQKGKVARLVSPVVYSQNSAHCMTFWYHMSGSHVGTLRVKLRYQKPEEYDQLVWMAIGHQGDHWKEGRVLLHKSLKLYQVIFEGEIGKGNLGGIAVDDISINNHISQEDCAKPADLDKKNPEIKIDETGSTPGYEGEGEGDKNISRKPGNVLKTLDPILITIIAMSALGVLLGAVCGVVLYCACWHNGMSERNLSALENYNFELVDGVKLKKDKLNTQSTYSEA
FID counter: displaces DNA intercalator in HCV helicase counter-screen; DNA fluorescent intercalator displacement, fluorescence; inhibition, % at 7.9 µM; actives 0.17% (n = 290,000); AID 1845; in the data active means inhibition above about 37%;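 further: 0% = vehicle and 100% = reference compound; higher means more ethidium bromide displaced from hairpin DNA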
MEX-5 binding: C. elegans MEX-5 TCR-2 RNA binding activity | actives 0.38% (n = 300,000) | MEX-5/FITC-TCR2 RNA binding, fluorescence polarization; stronger effect = lower value | AID 1832 | activity score (negative = inhibition of binding), % at 10 µM | Q9XUB2;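 active means inhibition past about -25% in most replicates, and total fluorescence under double the plate's negative control median, limit read from the data; inconclusive means replicates evenly split on the limit, or fluorescence at least double controls; inactive means too little inhibition in most replicates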;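 further: 0% = DMSO and -100% = 5 µM competing unlabeled TCR2 RNA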
core dimer inh: HCV core protein dimerization inhibition; actives 0.33% (n = 300,000); TR-FRET GST/Flag-core106 dimerization, 1536-well; inhibition, % at 5 µM; AID 1899;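 active means inhibition above the mean of all tested compounds plus 3 SD, set per screening campaign, cut at about 45% in these data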
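Material: Tagged HCV core106 pair (GST and Flag) | Amount: GST-core106 13.5 nM, Flag-core106 17 nM | Medium: KF-containing HEPES buffer, pH 7.45, DTT, CHAPS, BSA | Reagent: Eu donor and XL665 acceptor anti-tag antibodies | Schedule: 4 h at 22.5 °C | Technique: Time-resolved FRET, ex 340 nm, em 617 and 671 nm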
An asterisk follows results filed as active; ? = inconclusive; nt = no result shown. Sampled rows, rich in hits. Any-hit rate of the full collection: about 1.5%.

SMILES	CendR NRP1 mod	FID counter	MEX-5 binding	core dimer inh
COc1ccc(NC(=O)c2ccc(OC)c(S(=O)(=O)N3CCCCC3C)c2)cn1 (stereo unspecified)	26.9*	nt	nt	nt
NC(=S)N/N=C/c1cccc(O)c1O	-0.4	-1.6	-38.1*	-1.2
OCCN(CCO)c1ccc2ccccc2c1	4.2	-2.4	1.9	-14.9
CCCn1c(C(C)Nc2nc(-c3ccc(Cl)c([N+](=O)[O-])c3)cs2)nc2ccccc21 (stereo unspecified)	-0.9	-15.4	-2.7	16.7
CC1CC(C)CN(CCCNC(=O)CN2C(=O)CSc3ccc(S(=O)(=O)N4CCOCC4)cc32)C1 (stereo unspecified)	18.8*	10.6	1.1	8.6
CCN(CC)c1ccc(C(=C2C=CC(=[N+](CC)CC)C=C2)c2ccc(N(CC)CC)cc2)cc1	30.2*	nt	nt	nt
CCOc1ccc(/C=C2/Sc3ccc(C(=O)NCC4CCCO4)cc3N(C)C2=O)cc1OC (stereo unspecified)	27.0*	-46.2	-4.2	-9.8
O=C(NCc1ccc(F)cc1)c1cc(C2CCCCN2C(=O)CCCc2ccccc2)on1 (stereo unspecified)	49.3*	nt	nt	nt
CC(=O)OCC(C)n1[nH]c2ccccc2c1=O (stereo unspecified)	-6.0	nt	nt	nt
CCS(=O)(=O)c1ccc2oc(=O)c(/C=C(\O)c3ccc(Cl)cc3)nc2c1	-35.7	2.2	-8.4	-2.0
O=C1C=C(c2ccccc2)C[C@H](c2cccs2)[C@H]1n1nnc([N+](=O)[O-])n1	-16.5	-0.6	1.2	42.1
CCOc1c2ccc(C(=O)NCc3ccc(OC(F)(F)F)cc3)cc2nn1CC	-5.3	-20.6	-0.2	2.7
O=C(/C=C/C=C/c1ccc2c(c1)OCO2)N1CCCCC1	-1.4	nt	nt	0.4
COc1cc(NC(=O)COC(=O)C2CC(O)CN2S(=O)(=O)c2ccc(Cl)cc2)c(C)cc1[N+](=O)[O-] (stereo unspecified)	11.5	nt	nt	nt
O=C(O)C1Nc2c(Cl)cc(Cl)cc2C2C=CCC12 (stereo unspecified)	-76.1	-7.0	-73.1*	32.9
Cc1cc(-c2csc(NC(=O)c3ccc(C#N)cc3)n2)c(C)n1Cc1ccccc1	-13.0	-9.8	1.3	51.6*
CC(=O)OCCNc1cc(SCc2ccco2)c2nonc2c1[N+](=O)[O-]	26.9*	0.5	-3.0	3.6
CCCCN1C(=O)/C(=C2/Sc3ccc(OC)cc3N2CC)SC1=S	-42.9	2.1	-25.7*	-1.5
COc1ccccc1/C=N/NC(=O)C1=NNC(c2ccccc2)(c2ccccc2)C1	nt	-3.4	3.5	53.6*
C[C@H](CO)N1C[C@H](C)[C@@H](CN(C)Cc2ccc(C(=O)O)cc2)Oc2ncc(Br)cc2C1=O	3.9	nt	nt	nt
COc1ccccc1Cn1c(=S)[nH]c2cc(C(=O)N3CC(C)CC(C)C3)ccc2c1=O (stereo unspecified)	0.5	nt	nt	nt
CC[C@@H]1CCC[C@@H](O)[C@@H](C)C(=O)O[C@H](C)[C@@H](C)C/C=C(C)/C(OC)=C\C(=O)N(C)C([C@@H](C)CC)C(=O)N(C)[C@@H](C(C)C)C(=O)N(C)[C@@H](COC)C(=O)N2CCC[C@H]2C(=O)N(C)[C@@H](C(C)C)C(=O)N2CCC[C@H]2C(=O)O1 (stereo partly specified)	-5.4	nt	nt	nt
Cc1cccc2cc(CN(Cc3ccccc3)C(=S)NCCCN(C)C)c(=O)[nH]c12	-6.0	47.7*	1.2	-3.8
Cc1ccc(SCC(=O)OC(C)C(=O)Nc2ccc(S(N)(=O)=O)cc2)cc1C (stereo unspecified)	44.5*	nt	-4.0	-3.8
O=C(c1cc(Cl)cc(Cl)c1)N1CCC(=O)N([C@H](COCc2ccccc2)Cc2ccccc2)CC1	-4.7	nt	nt	nt
SMILES	CendR NRP1 mod	FID counter	MEX-5 binding	core dimer inh
COc1ccccc1C(=O)Oc1ccc2c(c1)O/C(=C\c1ccncc1)C2=O	4.8	3.9	-26.1*	7.2
CSc1cccc(NC(=O)c2ccco2)c1	21.0*	1.4	0.7	-0.3
CCN(CC)C(=O)C1=C(C)N(CCCN2CCCC2=O)C(=O)C(CC(=O)NCCCN(C)C)C1 (stereo unspecified)	7.1	nt	nt	nt
CC(C)N(C(=O)[C@H]1C[C@H](CC(=O)NCCCn2ccnc2)C(=O)N2CCc3c([nH]c4ccc(Cl)cc34)[C@]12C)C(C)C	8.2	nt	nt	nt
Cn1cc(C(=O)c2ccc(Cl)cc2Cl)cc1C(=O)N/N=C(\N)COc1ccccc1	35.9*	-10.6	3.4	-3.7
O=[N+]([O-])c1cc(-c2nc3nc4ccccc4nc3n2CCc2ccccc2)cc([N+](=O)[O-])c1	28.5*	-4.3	-1.7	-6.1
O=C(NCC1CCCO1)c1nn2c(C(F)(F)F)cc(-c3cc(Br)cs3)nc2c1Br (stereo unspecified)	35.0*	-4.8	-52.9*	-23.3
CC(C)CN=CC1=C(O)c2ccccc2C1=O	23.4*	-0.8	1.9	2.1
C[C@@]12CCC3[C@@](CCC4[C@@]3(C)CCC[C@@]4(C)C(=O)Nc3ccc(Cl)cc3)(CC1=O)C2 (stereo partly specified)	26.5*	nt	nt	nt
CCN(CC(=O)NCc1cccs1)S(=O)(=O)c1ccc(C(C)C)cc1	31.6*	-18.9	2.6	4.2
COc1cccc(C(=O)Nc2ccc3c(c2)OC[C@H](C)N(C(=O)C2CCCC2)C[C@@H](C)[C@@H](OC)CN(C)C3=O)c1	-1.2	nt	nt	nt
COc1ccc(C=CC(O)CCN2CCC3CCC(C3)C2)cc1 (stereo unspecified)	23.5*	nt	nt	nt
CC(C)C[C@H]1CN(CCCC[C@@H]2CNC(=O)C(=O)N2CCc2ccccc2)C(=O)C(=O)N1CCc1ccc(O)cc1	7.1	nt	nt	nt
CCN1c2ccccc2-c2nc3ccccc3n2C1c1ccccn1 (stereo unspecified)	38.7*	-13.3	-1.9	11.3
Cc1ccc(S(=O)(=O)Nc2cccc(C(=O)N3CCOCC3)c2)cc1	22.7*	-9.9	-0.7	-0.6
O=C(CC12CC3CC(CC(C3)C1)C2)N/N=C/c1ccncc1	18.3*	-15.5	-2.0	-3.2
CCc1nc2ccc(C(=O)Nc3ccc(OC)c(OC)c3)cn2c1N(C)CCC(C)C	-3.9	nt	nt	nt
CS(=O)(=O)c1ccc(Cl)c(NC(=O)CN2CCN(S(=O)(=O)/C=C/c3ccccc3)CC2)c1	-4.3	nt	nt	nt
NC(=O)C1CCN(c2nc(-c3ccc4occc(=O)c4c3)cs2)CC1	24.8*	nt	nt	nt
CCOC(=O)c1[nH]c2ccc(F)cc2c1NC(=O)CCN1CCOCC1	-11.6	2.4	0.1	7.2
COC(=O)C(NC(=O)CCC(=O)N[C@@H](C(=O)OC)c1ccccc1)c1ccccc1 (stereo partly specified)	25.2*	-24.4	0.5	-5.8
O=C(c1coc(=O)c(Br)c1)N1CCC(C(O)(c2ccccc2)c2ccccc2)CC1	8.1	-0.4	0.3	1.8
CCc1nc2ccc(C(=O)N(C)Cc3ccccc3)cn2c1N(C)Cc1ccc(OC)cc1	0.9	nt	nt	nt
CCN(CC(=O)Nc1c(F)cccc1F)C(=O)c1ccc2ccccc2n1	1.6	nt	0.8	-1.4
CCOC(=O)C1=C(C)NC2=C(C(=O)c3ccccc32)C1c1cccnc1 (stereo unspecified)	39.9*	-18.8	-2.1	-34.0
C[C@H](NC(=O)c1nc[nH]c1C(=O)NC1CCN(C(=O)OC(C)(C)C)CC1)C(=O)OC(C)(C)C	0.3	-13.4	-1.6	5.6
O=C1C(C=NCc2ccccn2)=C(O)c2ccccc21	-5.5	0.6	-3.6	-9.2
